Test results taken from ChEMBL document CHEMBL2034854, “Design, synthesis and biological evaluation of novel amino acid ureido derivatives as aminopeptidase N/CD13 inhibitors” (Bioorg Med Chem, 2012).
Calls of active or inactive are those of the source. The rule behind the calls is not given here.

molecular target: T1, Aminopeptidase N (Sus scrofa, UniProt P15145); assay: Inhibition of pig kidney APN using L-Leu-p-nitroanilide as substrate incubated for 5 mins prior to substrate addition measured after 30 mins by UV/VIS spectrophotometry; settings: not given
T1 sequence (P15145 whole entry): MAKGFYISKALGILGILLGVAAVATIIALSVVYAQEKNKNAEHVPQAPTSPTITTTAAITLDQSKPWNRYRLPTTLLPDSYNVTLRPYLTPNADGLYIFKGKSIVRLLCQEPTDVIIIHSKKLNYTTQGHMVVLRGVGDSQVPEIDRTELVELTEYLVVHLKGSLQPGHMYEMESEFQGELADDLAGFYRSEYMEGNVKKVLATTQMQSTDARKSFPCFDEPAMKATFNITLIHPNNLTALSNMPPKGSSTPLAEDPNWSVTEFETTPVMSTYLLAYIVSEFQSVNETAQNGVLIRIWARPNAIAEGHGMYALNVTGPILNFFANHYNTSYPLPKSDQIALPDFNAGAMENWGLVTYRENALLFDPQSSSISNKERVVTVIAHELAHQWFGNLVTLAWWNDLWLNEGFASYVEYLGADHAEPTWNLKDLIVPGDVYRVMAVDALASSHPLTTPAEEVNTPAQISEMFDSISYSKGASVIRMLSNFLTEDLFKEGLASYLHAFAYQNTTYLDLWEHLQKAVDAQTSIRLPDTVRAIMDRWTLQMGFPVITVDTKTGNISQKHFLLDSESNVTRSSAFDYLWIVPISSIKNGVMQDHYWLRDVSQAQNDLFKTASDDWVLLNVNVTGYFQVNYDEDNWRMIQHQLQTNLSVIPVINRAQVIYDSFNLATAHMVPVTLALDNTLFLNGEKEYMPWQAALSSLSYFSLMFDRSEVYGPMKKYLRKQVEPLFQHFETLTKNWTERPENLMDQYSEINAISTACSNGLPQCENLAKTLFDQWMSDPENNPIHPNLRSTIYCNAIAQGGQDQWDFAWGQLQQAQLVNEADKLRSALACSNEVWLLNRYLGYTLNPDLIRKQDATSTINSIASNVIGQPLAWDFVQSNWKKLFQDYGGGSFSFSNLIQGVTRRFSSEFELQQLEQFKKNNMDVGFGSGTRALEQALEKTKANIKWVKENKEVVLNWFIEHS
Method in brief: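 Porcine kidney microsomal APN, 6 μg/mL final, in 50 mM PBS pH 7.2 with 0.5% DMSO final. Inhibitor and enzyme preincubated 5 min at room temperature. Percent inhibition from control and zero-setting OD; IC50 calculated.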

IC50 | Structure (SMILES)
> 100 µM | CC(C)[C@H](NC(=O)NCCc1ccccc1)C(=O)NO
21 µM | C[C@H](NC(=O)NCc1ccccc1)C(=O)NO
> 100 µM | CC[C@H](C)[C@H](NC(=O)NCCc1ccccc1)C(=O)NO
> 100 µM | C[C@H](NC(=O)NC(C)(C)C)C(=O)NO
5.6 µM | O=C(NCc1ccccc1)N[C@@H](Cc1ccccc1)C(=O)NO
> 100 µM | O=C(N[C@@H](Cc1ccccc1)C(=O)NO)N[C@@H](Cc1ccccc1)C(=O)NO
> 100 µM | CC(C)C[C@H](NC(=O)NC1CCCCC1)C(=O)NO
> 100 µM | CC(C)C[C@H](NC(=O)NC(C)(C)C)C(=O)NO
21 µM | C[C@H](NC(=O)NCCc1ccccc1)C(=O)NO
1.1 µM | CC(C)C[C@H](NC(=O)NCCc1ccccc1)C(=O)NO
> 100 µM | CC(C)[C@H](NC(=O)NC(C)(C)C)C(=O)NO
> 100 µM | CC(C)C[C@H](NC(=O)N[C@@H](CC(C)C)C(=O)NO)C(=O)NO
4.1 µM | CC[C@H](C)[C@H](NC(=O)NCc1ccccc1)C(=O)NO
3.8 µM | CSCC[C@H](NC(=O)NCc1ccccc1)C(=O)NO
> 100 µM | CC(C)(C)NC(=O)N[C@@H](Cc1ccccc1)C(=O)NO
6.5 µM | O=C(NCCc1ccccc1)N[C@@H](Cc1ccccc1)C(=O)NO
17 µM | CC(C)[C@H](NC(=O)NCc1ccccc1)C(=O)NO
52 µM | O=C(CNC(=O)NCCc1ccccc1)NO
18 µM | CC(C)C[C@H](NC(=O)OCCc1ccccc1)C(=O)NO
9.1 µM | CC(C)C[C@H](NC(=O)OCc1ccccc1)C(=O)NO
32 µM | O=C(CNC(=O)NCc1ccccc1)NO
> 100 µM | CC(C)(C)NC(=O)NCC(=O)NO
> 100 µM | CC[C@H](C)[C@H](NC(=O)NC(C)(C)C)C(=O)NO
> 100 µM | CSCC[C@H](NC(=O)NCCc1ccccc1)C(=O)NO
> 100 µM | CSCC[C@H](NC(=O)NC(C)(C)C)C(=O)NO

molecular target: Aminopeptidase N (Homo sapiens, UniProt P15144); assay: Inhibition of APN in human ES2 cell surface using L-Leu-p-nitroanilide as substrate incubated for 5 mins prior to substrate addition measured after 1 hr by UV/VIS spectrophotometry; settings: not given
Method in brief: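 Enzyme source: intact ES-2 cells, 2 × 10^5 per well, in 10 mM PBS pH 7.4 with 0.1% DMSO final. Inhibitors preincubated with cells 5 min at room temperature. L-Leu-p-nitroanilide then added, 1 h at 37 °C. Inhibition from control and zero-setting OD; IC50 calculated; mean ± SD of three assays.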

Sequence of Aminopeptidase N (Homo sapiens, UniProt P15144) (P15144 whole entry): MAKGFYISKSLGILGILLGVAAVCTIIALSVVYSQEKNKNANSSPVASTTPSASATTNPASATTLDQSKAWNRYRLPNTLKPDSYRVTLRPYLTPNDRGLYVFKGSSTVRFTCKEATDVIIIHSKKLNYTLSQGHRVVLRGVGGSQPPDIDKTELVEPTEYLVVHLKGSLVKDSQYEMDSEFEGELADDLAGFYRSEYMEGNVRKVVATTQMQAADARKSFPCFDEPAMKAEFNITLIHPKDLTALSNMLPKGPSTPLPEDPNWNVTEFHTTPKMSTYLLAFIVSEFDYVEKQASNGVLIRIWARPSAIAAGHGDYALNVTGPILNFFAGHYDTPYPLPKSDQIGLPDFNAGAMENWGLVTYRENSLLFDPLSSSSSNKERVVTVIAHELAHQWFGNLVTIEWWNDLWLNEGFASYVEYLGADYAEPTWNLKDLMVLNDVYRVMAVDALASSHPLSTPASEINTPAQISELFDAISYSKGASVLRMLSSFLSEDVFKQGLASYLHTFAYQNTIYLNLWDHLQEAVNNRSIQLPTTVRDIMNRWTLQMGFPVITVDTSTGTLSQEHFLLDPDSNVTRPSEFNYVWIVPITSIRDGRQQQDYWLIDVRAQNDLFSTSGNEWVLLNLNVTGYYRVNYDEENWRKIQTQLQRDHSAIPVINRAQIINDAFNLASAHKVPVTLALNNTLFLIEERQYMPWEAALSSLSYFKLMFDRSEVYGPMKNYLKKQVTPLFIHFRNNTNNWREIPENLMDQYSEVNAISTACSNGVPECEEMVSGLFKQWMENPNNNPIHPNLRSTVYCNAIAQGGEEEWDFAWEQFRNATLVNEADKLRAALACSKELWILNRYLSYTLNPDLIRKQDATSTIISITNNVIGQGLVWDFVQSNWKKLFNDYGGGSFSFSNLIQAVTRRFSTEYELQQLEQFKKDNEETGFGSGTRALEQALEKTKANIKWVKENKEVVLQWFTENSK

IC50 | Structure (SMILES)
16 µM | O=C(NCc1ccccc1)N[C@@H](Cc1ccccc1)C(=O)NO
5.1 µM | CC(C)C[C@H](NC(=O)NCCc1ccccc1)C(=O)NO
39 µM | CC[C@H](C)[C@H](NC(=O)NCc1ccccc1)C(=O)NO
22 µM | CSCC[C@H](NC(=O)NCc1ccccc1)C(=O)NO

molecular target: 72 kDa type IV collagenase (Homo sapiens, UniProt P08253); assay: Inhibition of recombinant MMP2 using succinylated gelatin as substrate incubated for 10 mins prior to substrate addition measured after 1 hr by UV/VIS spectrophotometry; settings: not given
Method in brief: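 Recombinant MMP-2 and compound, both in 50 mM sodium borate pH 8.5, held 10 min at 37 °C. Succinylated gelatin then added for 60 min at 37 °C. Free amines developed with 0.03% picrylsulfonic acid, 20 min at room temperature, read at 450 nm. Inhibition from control and zero-setting OD; IC50 calculated; three assays, SD <10% of means.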

Sequence of 72 kDa type IV collagenase (P08253 whole entry): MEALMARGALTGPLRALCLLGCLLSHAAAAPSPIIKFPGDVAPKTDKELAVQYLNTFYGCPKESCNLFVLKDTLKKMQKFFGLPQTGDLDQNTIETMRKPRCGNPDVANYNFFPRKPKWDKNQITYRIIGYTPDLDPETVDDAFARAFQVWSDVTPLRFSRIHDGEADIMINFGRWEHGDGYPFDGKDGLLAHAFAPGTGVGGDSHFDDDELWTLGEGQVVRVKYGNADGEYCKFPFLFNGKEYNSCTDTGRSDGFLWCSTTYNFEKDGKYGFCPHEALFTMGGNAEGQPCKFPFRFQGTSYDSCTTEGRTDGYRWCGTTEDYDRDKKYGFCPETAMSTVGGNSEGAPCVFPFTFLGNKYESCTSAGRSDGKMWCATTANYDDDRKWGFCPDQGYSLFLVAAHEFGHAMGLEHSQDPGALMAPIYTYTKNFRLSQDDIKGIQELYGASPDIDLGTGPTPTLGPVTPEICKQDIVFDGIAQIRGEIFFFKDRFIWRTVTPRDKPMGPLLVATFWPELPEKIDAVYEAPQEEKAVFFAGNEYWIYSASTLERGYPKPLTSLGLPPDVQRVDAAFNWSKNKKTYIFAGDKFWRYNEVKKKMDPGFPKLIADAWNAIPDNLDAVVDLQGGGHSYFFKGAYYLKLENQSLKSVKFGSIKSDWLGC

IC50 | Structure (SMILES)
> 500 µM | O=C(NCc1ccccc1)N[C@@H](Cc1ccccc1)C(=O)NO
> 500 µM | CC(C)C[C@H](NC(=O)NCCc1ccccc1)C(=O)NO
> 500 µM | CC[C@H](C)[C@H](NC(=O)NCc1ccccc1)C(=O)NO
> 500 µM | CSCC[C@H](NC(=O)NCc1ccccc1)C(=O)NO

system: not listed separately; assay: Antiproliferative activity against human ES2 cells after 48 hrs by MTT assay; format: functional, cell-based; settings: ES-2, 48 h
Method in brief: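 ES-2 cells grown in RPMI-1640 with 10% FBS, seeded 8000 per well and left to adhere 10 h. Compounds then added at a range of concentrations in the same medium with 0.1% DMSO, 48 h at 37 °C in CO2. MTT added for 4 h; formazan dissolved in DMSO, read at 590 nm. Inhibition from control and zero-setting OD; IC50 calculated; three assays.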

Structure (SMILES) | IC50
O=C(NCc1ccccc1)N[C@@H](Cc1ccccc1)C(=O)NO | 510 µM
CC(C)C[C@H](NC(=O)NCCc1ccccc1)C(=O)NO | 96 µM
CC[C@H](C)[C@H](NC(=O)NCc1ccccc1)C(=O)NO | 770 µM
CSCC[C@H](NC(=O)NCc1ccccc1)C(=O)NO | > 1000 µM
CC(C)C[C@H](NC(=O)[C@@H](O)[C@H](N)Cc1ccccc1)C(=O)O [UBENIMEX] | 490 µM

system: ES2; assay: Antimetastatic activity against human ES2 cells assessed as inhibition of migration through transwell chamber without matrigel coating at 100 ug/mL after 3 hrs by crystal voilet staining; format: functional, cell-based; settings: not given
Method in brief: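 Uncoated transwell inserts. Upper chamber holds compound at 100 µg/mL in RPMI-1640 with 1% FBS, 0.1% DMSO final, plus ES-2 cells (60000 per well). Migration 3 h at 37 °C in CO2. Upper-side cells swabbed away; migrated cells fixed and stained with 0.1% crystal violet, extracted with 33% acetic acid, read at 595 nm. Rate uses treated, control and blank OD. Repeated ≥3 times in triplicate.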

Structure (SMILES) | inhibition
O=C(NCc1ccccc1)N[C@@H](Cc1ccccc1)C(=O)NO | inactive
CC(C)C[C@H](NC(=O)NCCc1ccccc1)C(=O)NO | inactive
CC[C@H](C)[C@H](NC(=O)NCc1ccccc1)C(=O)NO | inactive

system: not listed separately; assay: Antimetastatic activity against human ES2 cells assessed as inhibition of invasion through transwell chamber with matrigel coating at 10 to 100 ug/mL after 8 hrs by crystal voilet staining relative to control; format: functional; settings: not given
Method in brief: (§1)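 ES-2 cells (100,000 per insert) in RPMI-1640 with 1% FBS placed on Matrigel inserts rehydrated 2 h; lower chamber RPMI-1640 with 10% FBS. Compound at 10 and 100 μg/mL with 0.1% DMSO final added to upper chamber. Invasion 8 h at 37 °C in CO2. Non-invading cells swabbed off; remaining cells fixed and crystal-violet stained, counted in five random ×100 fields per insert. At least three experiments, triplicates.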

Structure (SMILES) | inhibition (INH)
CC(C)C[C@H](NC(=O)NCCc1ccccc1)C(=O)NO | 55%

system: ES2; assay: Antimetastatic activity against human ES2 cells assessed as inhibition of invasion through transwell chamber with matrigel coating after 8 hrs by crystal voilet staining; format: functional, cell-based; settings: not given; method in brief: as §1

Structure (SMILES) | inhibition
CC(C)C[C@H](NC(=O)NCCc1ccccc1)C(=O)NO | Dose-dependent effect
